The text below walks through data of ChEMBL document CHEMBL4138124, “Antineoplastic Agents. 605. Isoquinstatins” (2018).

Common to all, as to assay type: functional
One assay concerns SF-268. In words: Growth inhibition of human SF268 cells after 48 hrs by SRB assay. Particulars: SF-268, 48 h. In outline: (§1)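 Cells grown in RPMI1640 with 5% fetal bovine serum, seeded in 96-well plates and incubated 24 h before serial dilutions of compound were added. After a further 48 h, cells were fixed with trichloroacetic acid, stained with sulforhodamine B and read on a plate reader. GI50 (concentration giving 50% reduction in net protein increase) was calculated from optical density data.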
(The SRB assay estimates cell density from bound dye.)

A further assay relates to NCI-H460. In words: Growth inhibition of human NCI-H460 cells after 48 hrs by SRB assay. As to conditions: NCI-H460, 48 h. In outline:
as §1

The next assay deals with DU-145. Put plainly: Growth inhibition of human DU145 cells after 48 hrs by SRB assay. Particulars: DU-145, 48 h. In outline: as §1
The test system of another assay is KM-20L2. Put plainly: Growth inhibition of human KM20L2 cells after 48 hrs by SRB assay. As to conditions: KM-20L2, 48 h. In outline:
as §1

A further assay deals with BXPC-3. In words: Growth inhibition of human BxPC3 cells after 48 hrs by SRB assay. As to conditions: BXPC-3, 48 h. In outline:
as §1

In a further assay the test system is MCF7. Put plainly: Growth inhibition of human MCF7 cells after 48 hrs by SRB assay. As to conditions: MCF7, 48 h. In outline:
as §1

Numbered stars: 1 amine (or outer) side, 2 acyl side, 3 side chain; on linkers, the order of the positions; unused ones are H or OH. Square brackets hold non-standard residues; d marks the D form. Peptide text beside a SMILES is read from it. * marks the point of attachment. Dolaproine = CO[C@@H]([C@@H]1CCCN1)[C@@H](C)C(=O)O; Hexanoyl(6-maleimido) = O=C1C=CC(=O)N1CCCCCC(=O)*; Dil = CC[C@H](C)[C@H](NC)[C@@H](CC(=O)O)OC; PABC = O=C(OCc1ccc(N[*:1])cc1)[*:2]; Cit = NC(=O)NCCC[C@H](N)C(=O)O; NMeV = CN[C@H](C(=O)O)C(C)C; X1 = c1cc(CCN*)c2cnccc2c1; X2 = c1cc(CCN*)c2ccncc2c1; X3 = c1cc2ccc(CCN*)cc2cn1

What is called GI50 is the concentration that inhibits growth by half.

As for `CC[C@H](C)[C@@H]([C@@H](CC(=O)N1CCC[C@H]1[C@H](OC)[C@@H](C)C(=O)NCCc1ccc2cccnc2c1)OC)N(C)C(=O)[C@@H](NC(=O)[C@H](C(C)C)N(C)C)C(C)C`, the GI50 in the assay on SF-268 was determined as 0.03 nM; in the assay on NCI-H460, 1.19 nM.

As for `CC[C@H](C)[C@@H]([C@@H](CC(=O)N1CCC[C@H]1[C@H](OC)[C@@H](C)C(=O)NCCc1cccc2cnccc12)OC)N(C)C(=O)[C@@H](NC(=O)[C@H](C(C)C)N(C)C)C(C)C`, the GI50 with DU-145 amounted to 2.79 nM; in the assay on KM-20L2, 0.385 nM; with SF-268 it was 0.266 nM; with NCI-H460 it was 17.3 nM; in the assay with BXPC-3 it was 7.31 nM; in the assay on MCF7 it was 0.279 nM.

On to `CC[C@H](C)[C@@H]([C@@H](CC(=O)N1CCC[C@H]1[C@H](OC)[C@@H](C)C(=O)NCCc1cccc2ccncc12)OC)N(C)C(=O)[C@@H](NC(=O)[C@H](C(C)C)N(C)C)C(C)C`, for which the GI50 in the assay with DU-145 was 0.053 nM; with KM-20L2 it was 0.146 nM; in the assay with SF-268, 0.07 nM; in the assay on NCI-H460, 9.03 nM; in the assay with BXPC-3, 4.25 nM; in the assay with MCF7, 0.133 nM.

On to `CC[C@H](C)[C@@H]([C@@H](CC(=O)N1CCC[C@H]1[C@H](OC)[C@@H](C)C(=O)NCCc1ccc2ccncc2c1)OC)N(C)C(=O)[C@@H](NC(=O)[C@H](C(C)C)N(C)C)C(C)C`, for which the GI50 was 0.033 nM in the assay on DU-145; 0.399 nM with KM-20L2; 0.068 nM with SF-268; 9.3 nM in the assay on NCI-H460; 4.39 nM in the assay on BXPC-3; 0.186 nM with MCF7.

Take `CC[C@H](C)[C@@H]([C@@H](CC(=O)N1CCC[C@H]1[C@H](OC)[C@@H](C)C(=O)NCCc1cccc2ccncc12)OC)N(C)C(=O)[C@@H](NC(=O)[C@@H](NC)C(C)C)C(C)C` (H-[NMeV]V[Dil][Dolaproine]-X1): the GI50 in the assay on DU-145 amounted to 0.42 nM; with KM-20L2 it was 0.542 nM; in the assay on SF-268, 0.135 nM; in the assay with NCI-H460, 122 nM; in the assay with BXPC-3 it was 40.6 nM; in the assay with MCF7, 0.271 nM.

In the case of `CC[C@H](C)[C@@H]([C@@H](CC(=O)N1CCC[C@H]1[C@H](OC)[C@@H](C)C(=O)NCCc1cccc2cnccc12)OC)N(C)C(=O)[C@@H](NC(=O)[C@@H](NC)C(C)C)C(C)C` (H-[NMeV]V[Dil][Dolaproine]-X2), the GI50 in the assay with DU-145 is 0.677 nM; with KM-20L2, 0.271 nM; in the assay on SF-268 it was 0.132 nM; with NCI-H460, 42 nM; with BXPC-3, 11 nM; in the assay on MCF7 it was 0.095 nM.

As to `CC[C@H](C)[C@@H]([C@@H](CC(=O)N1CCC[C@H]1[C@H](OC)[C@@H](C)C(=O)NCCc1ccc2ccncc2c1)OC)N(C)C(=O)[C@@H](NC(=O)[C@@H](NC)C(C)C)C(C)C` (H-[NMeV]V[Dil][Dolaproine]-X3), the GI50 in the assay with DU-145 was determined as 0.122 nM; in the assay on KM-20L2 it was 0.569 nM; in the assay with SF-268, 0.325 nM; in the assay on NCI-H460 it was 54.2 nM; in the assay with BXPC-3, 44.7 nM; in the assay on MCF7 it was 0.149 nM.

For `CC[C@H](C)[C@@H]([C@@H](CC(=O)N1CCC[C@H]1[C@H](OC)[C@@H](C)C(=O)NCCc1cccc2ccncc12)OC)N(C)C(=O)[C@@H](NC(=O)[C@H](C(C)C)N(C)C(=O)OCc1ccc(NC(=O)[C@H](CCCNC(N)=O)NC(=O)[C@@H](NC(=O)CCCCCN2C(=O)C=CC2=O)C(C)C)cc1)C(C)C` ({Hexanoyl(6-maleimido)}-V[Cit][PABC][NMeV]V[Dil][Dolaproine]-X1), the GI50 was determined as 23.2 nM in the assay on DU-145; 32.2 nM with KM-20L2; 16.5 nM in the assay on SF-268; 2240 nM in the assay with NCI-H460; 524 nM with BXPC-3; 22.4 nM in the assay on MCF7.

As to `CC[C@H](C)[C@@H]([C@@H](CC(=O)N1CCC[C@H]1[C@H](OC)[C@@H](C)C(=O)NCCc1cccc2cnccc12)OC)N(C)C(=O)[C@@H](NC(=O)[C@H](C(C)C)N(C)C(=O)OCc1ccc(NC(=O)[C@H](CCCNC(N)=O)NC(=O)[C@@H](NC(=O)CCCCCN2C(=O)C=CC2=O)C(C)C)cc1)C(C)C` ({Hexanoyl(6-maleimido)}-V[Cit][PABC][NMeV]V[Dil][Dolaproine]-X2), the GI50 in the assay on DU-145 was 26.9 nM; with KM-20L2, 30.7 nM; with SF-268, 9.72 nM; in the assay on NCI-H460, 396 nM; in the assay with BXPC-3 it was 307 nM; with MCF7, 21.7 nM.

In the case of `CC[C@H](C)[C@@H]([C@@H](CC(=O)N1CCC[C@H]1[C@H](OC)[C@@H](C)C(=O)NCCc1ccc2ccncc2c1)OC)N(C)C(=O)[C@@H](NC(=O)[C@H](C(C)C)N(C)C(=O)OCc1ccc(NC(=O)[C@H](CCCNC(N)=O)NC(=O)[C@@H](NC(=O)CCCCCN2C(=O)C=CC2=O)C(C)C)cc1)C(C)C` ({Hexanoyl(6-maleimido)}-V[Cit][PABC][NMeV]V[Dil][Dolaproine]-X3), the GI50 amounted to 15.7 nM with DU-145; 32.2 nM in the assay with KM-20L2; 9.72 nM in the assay with SF-268; 448 nM in the assay on NCI-H460; 149 nM in the assay on BXPC-3; 18 nM in the assay with MCF7.
